Results: PMC3268818 (Journal of Molecular Biology, 2011)

How the values were obtained:
[1] = SEC-coupled analytical light scattering; type: physicochemical, human; details: for oligomeric state in solution / Mw/Mn / Rg/Rh / dimer fraction / approximate mass of higher-order oligomer: ALS; for oligomeric state in solution / Rh / Mn / Mw/Mn / Mw / Rg / Rg/Rh / dimer fraction: pH 8, 10°C; for Rh: hydrodynamic radius, ALS (DLS); for Rh / Mn / Mw / Rg: at least three independent measurements; for Rh / Mn / Mw/Mn / Mw / Rg / Rg/Rh: ± one standard deviation; for Mn: number-average molar mass; for Mn / Mw / Rg: ALS (SLS); for Mw/Mn: polydispersity; for Mw: weighted-average molar mass; for Rg: radius of gyration; for Rg/Rh: shape ratio
In short: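 His-tagged human BclXL (residues 1–233 or 1–200) was expressed in E. coli and purified by Ni-NTA then SEC. It was run at 10–50μM starting concentration in 50mM sodium phosphate, 100mM NaCl, 1mM EDTA, 5mM β-mercaptoethanol, pH 8.0, on Superdex 200 at 1ml/min and 10°C. Mw, Mn and Rg came from triple-angle SLS (Zimm fit); Rh came from DLS at 90° (Stokes-Einstein). n≥3, ±SD.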

BclXL_FL [2] = assay: DSC thermal stability of BclXL_FL; type: physicochemical, human; details: BclXL_FL alone, 50mM Sodium phosphate, pH 8.0, 10–50μM protein, 40–120°C, 1°C/min, 3atm, repeated at least three times
BclXL_FL [3] = assay: Steady-state fluorescence; parameters: species or system human; details: BclXL_FL alone, 5μM; SSF, excitation 290nm, pH 8.0, 25 °C
BclXL_FL [4] = assay: TEM of negatively-stained BclXL_FL; parameters: species or system human; details: 25μM BclXL_FL alone; 50mM Sodium phosphate, pH 8.0, negative staining
In short: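 Full-length His-tagged human BclXL (residues 1–233) was expressed in E. coli and purified by Ni-NTA and SEC. It was imaged at 25μM, alone or with a 10-molar excess of a 20-mer BH3 peptide, in 50mM sodium phosphate pH 8.0. Samples were negatively stained and viewed by TEM at 80kV and 105,000 magnification.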

Substance	oligomeric state in solution [1]	Rh ([1]; Dimer) [Å]	Mn ([1]; Dimer) [kD]	Mw/Mn ([1]; Dimer)	Mw ([1]; Dimer) [kD]	Rh ([1]; Monomer) [Å]	Mn ([1]; Monomer) [kD]	Mw/Mn ([1]; Monomer)	dimer fraction [1]	also measured
BclXL_FL: Full-length BclXL (residues 1–233), human, with an N-terminal His-tag, expressed in Escherichia coli	predominantly associates into higher-order oligomers	47 ± 2	61 ± 3	1.01 ± 0.01	62 ± 3	36 ± 1	31 ± 1	1.00 ± 0.01	minor fraction	Rh ([1]; Multimer): 99 ± 2 Å; Mn ([1]; Multimer): 321 ± 25 kD; Mw/Mn ([1]; Multimer): 1.14 ± 0.02; Rg ([1]; Multimer): 107 ± 4 Å; Rg/Rh ([1]; Multimer): 1.10 ± 0.01; Mw ([1]; Multimer): 361 ± 26 kD; Rh ([1]; Polymer): 175 ± 6 Å; Mn ([1]; Polymer): 3134 ± 147 kD; Rg ([1]; Polymer): 198 ± 8 Å; Rg/Rh ([1]; Polymer): 1.13 ± 0.02; Mw ([1]; Polymer): 3355 ± 188 kD; oligomer equilibrium on SEC re-analysis ([1]; SEC-resolved fractions re-analyzed on SEC column): reversible monomer-dimer-multimer-polymer equilibrium; approximate mass of higher-order oligomer ([1]; multimer): ~ 300 kD; approximate mass of higher-order oligomer ([1]; polymer): ~ 3000 kD; melting temperature (Tm) (BclXL_FL [2]): > 120 °C; intrinsic fluorescence relative to BclXL_dTM (BclXL_FL [3]): much higher than that observed for the BclXL_dTM construct; TEM appearance (BclXL_FL [4]): rod-like appearance in solution
BclXL_dTM: BclXL in which the TM domain is deleted (residues 1–200), human, with an N-terminal His-tag, expressed in Escherichia coli	largely monomeric in solution	41 ± 3	54 ± 2	1.00 ± 0.01	54 ± 2	33 ± 2	28 ± 2	1.00 ± 0.00	minor fraction	
